Common to all, as to type: functional
Assay [1] relates to Enterobacter cloacae. The assay can be described thus: In vitro antibacterial activity against Enterobacter cloacae ATCC 35030. The method in brief: (§1)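 Broth microdilution MIC in Mueller–Hinton broth supplemented with 50% human serum; inoculum 5 × 10⁵ cfu/mL. MG1655 tolC is an efflux pump mutant.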
Assay [2] has as its system Escherichia coli. Put plainly: In vitro antibacterial activity against Escherichia coli MG1655 tolC. The method, boiled down:
as §1

For assay [3], the system named is Escherichia coli. The assay can be described thus: Inhibitory activity against protein synthesis of Escherichia coli S30 by cell-free transcription/translation coupled assay. The method in brief:
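Coupled transcription/translation in E. coli S30 extract with pGEMbgal DNA template; compounds preincubated with reaction mixture 10 min before template addition; after 1 h incubation ONPG added and β-galactosidase activity read at 420 nm.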

Assay [4] relates to Escherichia coli. The assay can be described thus: In vitro antibacterial activity against Escherichia coli ATCC 25922. The method in brief:
as §1

Assay [5] deals with Escherichia coli. The assay can be described thus: In vitro antibacterial activity against Escherichia coli MG1655. The method, boiled down: as §1
Assay [6] concerns Klebsiella pneumoniae. Put plainly: In vitro antibacterial activity against Klebsiella pneumoniae […]. The method in brief:
as §1

The subject of assay [7] is Mus musculus. The assay can be described thus: In vivo efficacy in Escherichia coli murine septicemia model. The method, boiled down: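 Mice infected ip with approximately 1 × 10⁵ cfu E. coli ATCC25922; compound given iv at 1 and 5 h post-infection; survival followed for 7 days; ED₅₀ calculated by non-linear regression.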
The subject of assay [8] is Pseudomonas aeruginosa. The assay can be described thus: In vitro antibacterial activity against Pseudomonas aeruginosa PA013. The method in brief:
as §1

For assay [9], the system named is Staphylococcus aureus. Put plainly: In vitro antibacterial activity against Staphylococcus aureus ATCC 25293. The method, boiled down:
as §1

In assay [10] the test system is Streptococcus pneumoniae. Put plainly: In vitro antibacterial activity against Streptococcus pneumoniae VSPN1005. The method, boiled down: as §1

Converted amounts (≈) assume the structure as drawn.

For the compound `CNC[C@H](O)C[C@@H](N)CC(=O)NN(C)CC(=O)O`, the MIC amounted to 16 µg/mL (≈ 61 µM) in [1]; 4 µg/mL (≈ 15.2 µM) in [2]; 16 µg/mL (≈ 61 µM) in [4]; 8 µg/mL (≈ 30.5 µM) in [5]; 4 µg/mL (≈ 15.2 µM) in [6]; 128 µg/mL (≈ 488 µM) in [8]. In addition, the results for the MIC in [9] and in [10] were 128 µg/mL (≈ 488 µM) and 256 µg/mL (≈ 976 µM), respectively. In assay [3], 2.3 µM corresponded to half-maximal inhibition (IC50). In [7], this compound registered an ED50 of 16.3 mg/kg.
With `CCCNC[C@H](O)C[C@@H](N)CC(=O)NN(C)CC(=O)O`, the MIC in assay [1], in assay [2], in assay [4], in [5], in assay [6] and in assay [8] was above 256 µg/mL throughout. In addition, the MIC in [9] and in [10] was above 256 µg/mL each time. The IC50 in assay [3] worked out at 20.3 µM.
With `CN(CC(=O)O)NC(=O)C[C@H](N)C[C@@H](O)CNC(N)=O`, the MIC in assay [1], in [2], in assay [4], in assay [5], in assay [6] and in [8] was above 256 µg/mL throughout. Moreover, in assay [9], the MIC was above 256 µg/mL. The same compound displayed an IC50 in [3] above 80 µM.
As to `CN(CC(=O)O)NC(=O)C[C@H](N)C[C@@H](O)CNCc1ccccc1`, the MIC in assay [1] was 64 µg/mL (≈ 189 µM); in assay [2], 16 µg/mL (≈ 47.3 µM); in assay [4], 64 µg/mL (≈ 189 µM); in assay [5], 32 µg/mL (≈ 94.6 µM); in assay [6] it was 32 µg/mL (≈ 94.6 µM); in assay [8], above 128 µg/mL. Moreover, the minimal inhibitory concentration (MIC) in assay [9] was above 128 µg/mL; in [10] it was 128 µg/mL (≈ 378 µM). For the same compound, in assay [3], inhibition was half-maximal at 0.8 µM (IC50).
As to `CN(CC(=O)O)NC(=O)C[C@H](N)C[C@@H](O)CN` [NEGAMYCIN], the MIC was found to be 8 µg/mL (≈ 32.2 µM) in assay [1]; 2 µg/mL (≈ 8.06 µM) in assay [2]; 4 µg/mL (≈ 16.1 µM) in assay [4]; 4 µg/mL (≈ 16.1 µM) in [5]; 2 µg/mL (≈ 8.06 µM) in [6]; 32 µg/mL (≈ 129 µM) in [8]. Besides, the MIC in assay [9] and in [10] was 32 µg/mL (≈ 129 µM) in each case. In assay [3], this compound displayed an IC50 of 1 µM. Besides, in assay [7], the 50% effect level (ED50) was put at a dose of 5.1 mg/kg.
Turning to `CN(CC(=O)O)NC(=O)C[C@H](N)C[C@H](O)CCN`, the MIC in [1], in [2], in [4], in assay [5], in assay [6] and in [8] was above 256 µg/mL throughout. The MIC in assay [9] and in assay [10] was above 256 µg/mL each time. This compound yielded an IC50 in [3] above 80 µM.
Consider `NC[C@H](O)C[C@@H](N)CC(=O)NOCC(=O)O`, for which the MIC in assay [1], in assay [2], in [4], in assay [5], in assay [6] and in [8] was above 256 µg/mL in each case. For the same compound, the minimal inhibitory concentration (MIC) in [9] and in assay [10] was above 256 µg/mL throughout. The same compound registered an IC50 in assay [3] above 80 µM.
Regarding `NC[C@H](O)C[C@@H](N)CC(=O)NN1CCC[C@@H]1C(=O)O`, the MIC in assay [1], in assay [2], in assay [4], in [5], in [6] and in assay [8] was above 256 µg/mL throughout. Also, the MIC in [9] and in assay [10] was above 256 µg/mL throughout. Moreover, the IC50 in [3] is above 80 µM.
As for `CN(CC(=O)O)NC(=O)C[C@H](N)CC(O)CN1CCNCC1` (some centres undefined), the MIC in [1], in assay [2], in assay [4], in [5], in assay [6] and in assay [8] was above 256 µg/mL throughout. Also, the MIC in assay [9] and in assay [10] was above 256 µg/mL each time. In addition, the half-inhibitory concentration (IC50) in [3] was above 80 µM.
On to `CN(CP(=O)(O)O)NC(=O)C[C@H](N)C[C@@H](O)CN`, for which the MIC in assay [1], in assay [2], in assay [4], in assay [5], in assay [6] and in assay [8] was above 256 µg/mL throughout. Also, the MIC in [9] and in [10] was above 256 µg/mL each time. For the same compound, the IC50 in [3] was above 80 µM.
With `CN(CC(=O)O)NC(=O)C[C@H](N)C[C@@H](O)CCN`, the MIC in [1], in assay [2], in [4], in [5], in [6] and in [8] was above 256 µg/mL each time. The MIC in assay [9] and in [10] was above 256 µg/mL in each case. The compound also had an IC50 in assay [3] above 80 µM.
In the case of `CC(ONC(=O)C[C@H](N)C[C@@H](O)CN)C(=O)O` (some centres undefined), the MIC in assay [1], in assay [2], in assay [4], in assay [5], in assay [6] and in assay [8] was above 256 µg/mL each time. The MIC in assay [9] and in [10] was above 256 µg/mL throughout. Besides, in [3], the IC50 was above 80 µM.
Regarding `CN(CC(=O)O)NC(=O)C[C@H](N)CC(O)CN1CC[C@@H](N)C1` (some centres undefined), the MIC in [1], in assay [2], in assay [4], in assay [5], in assay [6] and in assay [8] was above 256 µg/mL throughout. Further, the minimal inhibitory concentration (MIC) in assay [9] and in [10] was above 256 µg/mL in each case. In assay [3], this compound displayed a concentration for half-maximal inhibition (IC50) above 80 µM.
Take `NC[C@H](O)C[C@@H](N)CC(=O)NN1CCC[C@H]1C(=O)O`: the MIC in assay [1], in assay [2], in assay [4], in [5], in assay [6] and in assay [8] was above 256 µg/mL each time. Also, the MIC in assay [9] and in assay [10] was above 256 µg/mL each time. The compound also returned an IC50 in [3] above 80 µM.
As for `CN(CC(=O)O)NC(=O)C[C@H](N)C[C@H](O)CN`, the MIC was 128 µg/mL (≈ 516 µM) in assay [1]; 32 µg/mL (≈ 129 µM) in assay [2]; 128 µg/mL (≈ 516 µM) in [4]; 128 µg/mL (≈ 516 µM) in [5]; 64 µg/mL (≈ 258 µM) in assay [6]; above 512 µg/mL in [8]. In assay [9], this compound had an MIC of 512 µg/mL (≈ 2060 µM). In addition, half-maximal inhibition in [3] (IC50) was put at 23.4 µM.
For the compound `CC(C)C[C@H](N)C(=O)NC[C@H](O)C[C@@H](N)CC(=O)NN(C)CC(=O)O`, the minimal inhibitory concentration (MIC) came to 16 µg/mL (≈ 44.3 µM) in assay [1]; 8 µg/mL (≈ 22.1 µM) in assay [2]; 16 µg/mL (≈ 44.3 µM) in assay [4]; 16 µg/mL (≈ 44.3 µM) in assay [5]; 32 µg/mL (≈ 88.5 µM) in assay [6]; 64 µg/mL (≈ 177 µM) in assay [8]. In [9], this compound yielded an MIC of 256 µg/mL (≈ 708 µM). The IC50 in assay [3] is 3.5 µM.
Turning to `CN(CC(=O)O)NC(=O)C[C@H](N)CC(O)CN1CC[C@H](N)C1` (some centres undefined), the MIC in [1], in [2], in [4], in assay [5], in assay [6] and in [8] was above 256 µg/mL each time. In addition, the MIC in assay [9] and in assay [10] was above 256 µg/mL throughout. Besides, the IC50 in [3] was above 80 µM.
Turning to `CN(Cc1nn[nH]n1)NC(=O)C[C@H](N)C[C@@H](O)CN`, the MIC in assay [1], in [2], in [4], in assay [5], in assay [6] and in assay [8] was above 256 µg/mL in each case. For the same compound, the MIC in [9] and in [10] was above 256 µg/mL each time. Moreover, the IC50 in assay [3] was above 80 µM.
Take `CCNC[C@H](O)C[C@@H](N)CC(=O)NN(C)CC(=O)O`: the minimum inhibitory concentration (MIC) amounted to 16 µg/mL (≈ 57.9 µM) in assay [1]; 4 µg/mL (≈ 14.5 µM) in assay [2]; 16 µg/mL (≈ 57.9 µM) in assay [4]; 8 µg/mL (≈ 29 µM) in [5]; 8 µg/mL (≈ 29 µM) in [6]; 128 µg/mL (≈ 463 µM) in [8]. In addition, the minimum inhibitory concentration (MIC) in assay [9] was above 256 µg/mL. Moreover, in assay [3], the IC50 is 4.5 µM.
Regarding `CN(CC(=O)O)NC(=O)C[C@H](N)CC(O)CN1CCOCC1` (some centres undefined), the MIC in assay [1], in [2], in assay [4], in [5], in [6] and in assay [8] was above 256 µg/mL in each case. Besides, the MIC in [9] and in assay [10] was above 256 µg/mL throughout. For the same compound, the half-maximal inhibitory concentration (IC50) in assay [3] is above 80 µM.
As for `CN(CC(=O)O)NC(=O)C[C@H](N)C[C@@H](O)CN=C(N)N`, the minimal inhibitory concentration (MIC) was above 256 µg/mL in [1]; 128 µg/mL (≈ 441 µM) in assay [2]; above 256 µg/mL in assay [4]; above 256 µg/mL in assay [5]; above 256 µg/mL in assay [6]; above 256 µg/mL in assay [8]. The MIC in assay [9] was above 256 µg/mL. Further, the IC50 in assay [3] is above 80 µM.
Turning to `CC(C)CCCNC[C@H](O)C[C@@H](N)CC(=O)NN(C)CC(=O)O`, the MIC in assay [1], in assay [2], in assay [4], in assay [5], in assay [6] and in [8] was above 256 µg/mL throughout. Also, the MIC in assay [9] and in assay [10] was above 256 µg/mL each time. For the same compound, the IC50 in assay [3] is above 80 µM.
On to `CN(CP(C)(=O)O)NC(=O)C[C@H](N)C[C@@H](O)CN`, for which the MIC in assay [1], in assay [2], in [4], in assay [5], in assay [6] and in assay [8] was above 256 µg/mL each time. The MIC in [9] and in [10] was above 256 µg/mL throughout. The compound further registered an IC50 in assay [3] above 80 µM.

For the origin of these results see ChEMBL document CHEMBL1136118, “N- and C-terminal modifications of negamycin” (Bioorg Med Chem Lett, 2003).
